NR2E3 ag-1 = agonists of human NR2E3 nuclear receptor; inhibition of corepressor binding, % at 3.98 µM; AID 602229; CHO-S Gal4-NCOR/VP16-NR2E3 two-hybrid, luciferase; Q9Y5X4; 360,000 compounds, 0.35% hits;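 active = inhibition above the mean of all tested compounds plus 3 SD, cut at about 70% in these data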;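 also: 0% = DMSO with NR2E3 transfected cells and 100% = cells lacking NR2E3 construct; higher means lower luciferase signal from less NR2E3 corepressor binding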
Target sequence (Q9Y5X4 whole entry, looked up, the tested form may be a part): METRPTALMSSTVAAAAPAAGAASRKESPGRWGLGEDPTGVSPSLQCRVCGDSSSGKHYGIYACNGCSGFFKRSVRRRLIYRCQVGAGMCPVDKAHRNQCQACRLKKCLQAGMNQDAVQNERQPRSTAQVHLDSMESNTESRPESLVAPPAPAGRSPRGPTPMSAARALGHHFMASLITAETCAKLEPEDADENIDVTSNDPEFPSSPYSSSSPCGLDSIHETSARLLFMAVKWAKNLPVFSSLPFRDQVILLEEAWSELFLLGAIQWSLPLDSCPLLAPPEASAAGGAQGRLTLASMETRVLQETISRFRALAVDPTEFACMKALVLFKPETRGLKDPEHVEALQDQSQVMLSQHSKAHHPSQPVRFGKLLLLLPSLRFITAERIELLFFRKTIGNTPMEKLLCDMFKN
NR2E3 ag-2 = agonists of human nuclear receptor NR2E3; GST-NR2E3/biotin-RetCOR TR-FRET, 1536-well; AID 2300; inhibition of corepressor binding, % at 4.78 µM; 320,000 compounds, 0.12% hits;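 active = percent inhibition above the cutoff of mean plus 3 SD of all tested compounds, set per screening campaign, cut at about 20% in these data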;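 also: 0% = DMSO wells and 100% = biotin wells as full block of FRET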
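Format: 1536-well format; test system: GST-NR2E3 and biotin-RetCOR proteins; read-out basis: percent inhibition of TR-FRET ratio; timing: 5 h incubation at 4 °C; detection: time-resolved FRET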
SKN-1 inh = C. elegans SKN-1 inhibition | 360,000 compounds, 0.49% hits | AID 624304 | C. elegans VP596 Pgst-4::GFP/RFP ratio, acrylamide-induced, 24 h | inhibition, % at 21.8 µM;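 active = interference check ratio from 0.5 to 1.5 plus GFP to RFP signal ratio inhibition reaching or exceeding a fixed threshold, cut at about 30% in these data, passing the limit was not always enough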
PG9 Ab binder = PG9 antibody binding by small molecule. TR-FRET gp120-PG9 antibody binding. inhibition, % at 6.7 µM. 360,000 compounds, 0.43% hits. AID 624416; in the data active = inhibition above about 8.5%
MT1-MMP act inh = MT1-MMP (human) activation inhibition; 360,000 compounds, 0.061% hits; GFP/RFP ratio change, % at 20 µM; HT1080 RFP-PRO-GFP cells, GFP/RFP ratio fluorescence, overnight; percent of plate control window, DMSO zero; P50281;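 active = GFP/RFP ratio change of at least 30% with cell ATP level not reduced by more than half and red fluorescence within 50% of control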
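Test system: HT1080 RFP-PRO-GFP cells; Benchmarks: DMSO and RFP-L50D-GFP cell wells; Timing: cells overnight before dosing, compound overnight, 37 °C, 5% CO2; Compound: one 20 µM compound dose with 1% DMSO; Read-out: GFP/RFP fluorescence ratio.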
NR1D1 modulator = modulates human Rev-erb alpha binding to DNA; activity, % at 10 µM; Rev-erbα–FITC-DNA binding, fluorescence polarization, 90 min; P20393; 370,000 compounds, 0.79% hits;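 active = activity above about 14%, limit read from the data; passing the limit was not always enough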;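 also: 0% = DMSO wells with 35 nM protein and 100% = DMSO wells with 750 nM protein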
NR2E3 ag conf = confirmation of human NR2E3 agonists; CHO-S mammalian two-hybrid NR2E3-NCOR, luciferase luminescence; shares compounds with NR2E3 ag-1; inhibition, % at 3.98 µM; 2,300 compounds, 51% hits;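 active = average inhibition above a cutoff equal to the mean inhibition of all tested compounds plus one SD, cut at about 70% in these data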;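 also: 0% = DMSO in NR2E3 cells and 100% = DMSO in cells lacking NR2E3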
VP16 counter = GAL4-VP16 reporter inhibition in NR2E3 agonist counterscreen; shares compounds with NR2E3 ag-1; CHO-S GAL4-VP16 luciferase reporter, luminescence; inhibition, % at 3.98 µM; 2,300 compounds, 29% hits;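 active = mean inhibition above a cutoff equal to the average over all tested compounds plus one standard deviation, cut at about 70% in these data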;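 also: luciferase from a UAS reporter driven by GAL4-VP16 transactivation; 0% = DMSO with VP16-transfected cells and 100% = DMSO with cells lacking VP16; higher means less reporter light so more repression of VP16 activity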
Starred values were filed as active, the others as inactive; x = no result shown. The list is not random: actives were taken first. Their share in the collection is about 1.9%.

SMILES | NR2E3 ag-1 | NR2E3 ag-2 | SKN-1 inh | PG9 Ab binder | MT1-MMP act inh | NR1D1 modulator | NR2E3 ag conf | VP16 counter
NC(=O)NOCc1ccc(Cl)cc1Cl | -12 | 2 | -11 | -1 | 1 | -2 | x | x
C=CCOc1ccccc1CNc1ccc2c(c1)OCCO2 | 49 | -3 | 9 | x | -1 | x | 49 | -8
O=C(Nc1cccc([N+](=O)[O-])c1)NC1CCCCN(Cc2cccc(Cl)c2)C1=O (stereo not given) | x | x | x | x | x | 3 | x | x
O=C(c1ccc(-c2ccccc2)cc1)c1ccc([N+](=O)[O-])cc1 | x | 0 | x | x | x | x | x | x
Cc1cc(Nc2ccccc2)nc(NCc2ccccc2)n1 | 88* | 1 | 5 | 0 | -1 | 2 | 96* | 81*
CCC(C)Oc1cc(-c2ccnc(Nc3cccc(Cl)c3)n2)ccn1 (stereo not given) | 57 | 1 | 17 | -1 | -18 | -2 | 94* | 41
O=C1c2ccccc2C(=O)N1Nc1ccccc1 | 58 | 1 | -3 | 0 | -1 | 4 | 19 | 20
COc1ccccc1Cc1c(-c2ccc(F)cc2)nc2c3ccccc3ccn12 | x | x | x | -1 | x | 4 | x | x
COc1ccc(N2CCN(C(=O)CCCCCn3c(=S)[nH]c4cc5c(cc4c3=O)OCO5)CC2)cc1 | 9 | 0 | -9 | x | 2 | x | x | x
C/C(=N\NC(=S)NCc1ccccc1)c1ccccc1 | 56 | 1 | 3 | -2 | 0 | 2 | -36 | -40
CCCCCCCCCn1c2c(c(=N)c3c1CCC3)CCC2 | 101* | 1 | -13 | x | -17 | x | 99* | 92*
C[C@@H]1CN([C@@H](C)CO)C(=O)CCCn2cc(nn2)CO[C@H]1CN(C)C(=O)NC1CCCCC1 | x | x | x | -1 | x | 2 | x | x
CSCCC(NC(=O)c1ccccc1Cl)C(=O)NCCOc1ccc(C)cc1 (stereo not given) | -28 | x | -5 | 1 | 0 | -4 | x | x
Cc1cccc(N(C)C(=O)c2cnn(-c3ccccc3)c2C)c1 | -21 | -1 | 10 | 2 | -3 | 4 | x | x
CCOc1ccc(NC(=O)c2cn(-c3ccc(OCC)cc3)c(=O)c3cc(OC)c(OC)cc23)cc1 | -2 | -5 | 18 | 0 | -1 | -3 | x | x
C#C[C@]1(O)CCC2C3CCc4cc(OC5CCCC5)ccc4C3CC[C@@]21C (stereo not given in full) | x | x | x | x | x | 3 | x | x
Cc1ccccc1-c1ccc2c(c1)[C@@H]1C[C@H]3[C@@H](CN1CC2)[C@H](C)OC(c1ccccc1)N3C (stereo not given in full) | x | x | x | -1 | x | 1 | x | x
CCc1ccc2c(c1)C1(NN=C(c3cccc4ccccc34)S1)C(=O)N2 (stereo not given) | 80* | 0 | -8 | 0 | -5 | 7 | 39 | 25
Cc1cccc(C(=O)NNC(=S)NC(=O)c2cccs2)c1 | 54 | 1 | 8 | -4 | -3 | -3 | 46 | 1
O=C(Nc1cc(S(=O)(=O)N2CCCCC2)ccc1Cl)c1ccccc1NS(=O)(=O)c1ccc(F)cc1 | 96* | 0 | -4 | -2 | -33 | -1 | 99* | 85*
Cc1cc(Oc2cccnc2)ccc1NC(=O)Cc1c[nH]c2ccccc12 | x | x | x | -1 | x | 2 | x | x
N#C/C(=N\Nc1cccc(C(F)(F)F)c1)C(=O)c1ccsc1 | 80* | -2 | -11 | -1 | -7 | 6 | 98* | 59
Cc1ccc(OCCNS(=O)(=O)c2ccc(N3CCCC3=O)cc2)cc1C | 93* | 6 | -1 | -1 | 4 | -2 | 98* | 85*
COc1cc(OC)c(NC(=O)NNC(=O)C(=O)NC2CC2)cc1Cl | x | x | x | 1 | x | -7 | x | x
Cc1cc(C)c(C#N)c(SCc2nnc(-c3ccccc3[N+](=O)[O-])o2)n1 | -96 | 3 | -6 | 2 | -2 | -1 | x | x
SMILES | NR2E3 ag-1 | NR2E3 ag-2 | SKN-1 inh | PG9 Ab binder | MT1-MMP act inh | NR1D1 modulator | NR2E3 ag conf | VP16 counter
Cc1ccnc2c1ccc1c(C)ccnc12 | 78* | 2 | -1 | x | 12 | x | 43 | 10
NS(=O)(=O)c1ccc(CCNc2nn3c(-c4ccc(F)c(Cl)c4)cnc3s2)cc1 | 62 | x | 27 | 0 | 1 | -4 | 64 | 50
C=C1C(=O)[C@@]23[C@H](O)C[C@@H]4C(C)(C)CC[C@H](O)[C@]4(C)[C@@H]2C[C@H](O)[C@@H]1[C@H]3O | 21 | 0 | 9 | 1 | -3 | 3 | x | x
O=C(NCc1ccccn1)C1Nc2ccc(C(F)(F)F)cc2C2C=CCC12 (stereo not given) | 97* | 2 | 14 | 1 | -3 | -1 | -8 | 21
Cc1[nH]n2c(=O)cc(C(C)(C)C)nc2c1-c1ccccc1 | 51 | 6 | 16 | -2 | 12 | 1 | 100* | 96*
CC(=O)c1ccc(N2CCN(c3ncc(C(F)(F)F)cc3Cl)CC2)cc1 | 0 | 3 | 15 | 1 | 1 | -4 | x | x
NC(=O)c1nnn(Cc2cc(Cl)c(C(=O)c3ccc(Cl)cc3)c(Cl)c2)c1N | 91* | x | -2 | -2 | 14 | 3 | 96* | 82*
O=C(C(=O)N1CCCCCC1)c1c[nH]c2ccccc12 | -13 | x | -1 | -2 | 10 | 4 | x | x
CCCC[C@@H](CC)COC(=O)C(C#N)=C(c1ccccc1)c1ccccc1 | x | x | x | x | x | -5 | x | x
COC1=CC(=O)c2c(ccc3ncnc(N)c23)C1=O | 102* | x | 21 | -10 | -102 | 1 | 101* | 101*
CCc1cccc(CC)c1NC(=S)NCCc1c(C)[nH]c2ccc(C)cc12 | 71* | 4 | -1 | -1 | x | -5 | 19 | 6

High-throughput results deposited in PubChem BioAssay by several laboratories.
